Reference: ChEMBL document CHEMBL4177769, “Highly Selective and Potent Ectonucleotide Pyrophosphatase-1 (NPP1) Inhibitors Based on Uridine 5'-Pα,α-Dithiophosphate Analogues” (J Med Chem, 2018)
The source made the active and inactive calls. The calls are words filed in the database; no cut-off is given here.

Assays:
[1] = target: T1, Ectonucleoside triphosphate diphosphohydrolase 1 (Homo sapiens) (UniProt P49961); assay: Inhibition of human NTPDase1 at 100 uM using ATP as substrate preincubated for 3 mins followed by substrate addition measured after 10 mins by malachite green reagent-based assay
T1 sequence (whole entry): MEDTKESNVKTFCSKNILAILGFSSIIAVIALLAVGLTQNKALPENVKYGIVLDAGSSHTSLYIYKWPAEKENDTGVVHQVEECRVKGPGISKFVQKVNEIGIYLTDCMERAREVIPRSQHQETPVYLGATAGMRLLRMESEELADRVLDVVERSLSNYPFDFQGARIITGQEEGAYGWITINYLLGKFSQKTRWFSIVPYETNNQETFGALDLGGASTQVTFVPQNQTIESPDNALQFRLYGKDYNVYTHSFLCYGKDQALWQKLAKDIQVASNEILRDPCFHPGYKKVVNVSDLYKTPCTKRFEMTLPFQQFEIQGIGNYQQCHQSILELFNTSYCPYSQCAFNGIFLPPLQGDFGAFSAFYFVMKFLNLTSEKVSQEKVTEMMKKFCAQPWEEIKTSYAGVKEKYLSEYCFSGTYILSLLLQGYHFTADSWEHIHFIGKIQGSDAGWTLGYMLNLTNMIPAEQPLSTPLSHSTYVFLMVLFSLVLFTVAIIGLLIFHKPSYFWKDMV
Outline: (§1)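 Compound at 100 μM, 3 min preincubation, 100 μM ATP, 10 min. Stopped with malachite green; Pi read at 630 nm. Blank with enzyme added after stop subtracted. Activity with ATP alone taken as 100%.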

[2] = target: T2, Ectonucleoside triphosphate diphosphohydrolase 8 (Homo sapiens) (UniProt Q5MY95); assay: Inhibition of human NTPDase8 at 100 uM using ATP as substrate preincubated for 3 mins followed by substrate addition measured after 10 mins by malachite green reagent-based assay; outline: as §1
T2 sequence (whole entry): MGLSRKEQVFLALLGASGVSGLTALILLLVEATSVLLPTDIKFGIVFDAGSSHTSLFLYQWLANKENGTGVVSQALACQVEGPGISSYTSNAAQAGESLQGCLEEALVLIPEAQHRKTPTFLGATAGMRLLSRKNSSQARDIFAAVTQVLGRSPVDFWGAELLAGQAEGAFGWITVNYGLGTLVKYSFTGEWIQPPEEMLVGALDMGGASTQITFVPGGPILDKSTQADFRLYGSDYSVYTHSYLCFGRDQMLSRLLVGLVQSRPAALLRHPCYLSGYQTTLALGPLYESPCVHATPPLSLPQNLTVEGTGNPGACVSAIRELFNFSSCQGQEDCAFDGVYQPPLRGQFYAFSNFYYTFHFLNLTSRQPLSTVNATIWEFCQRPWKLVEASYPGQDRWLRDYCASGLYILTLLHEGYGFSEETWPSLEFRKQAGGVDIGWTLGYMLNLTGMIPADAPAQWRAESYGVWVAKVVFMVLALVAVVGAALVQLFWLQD

[3] = target: T3, Ectonucleotide pyrophosphatase/phosphodiesterase family member 3 (Homo sapiens) (UniProt O14638); assay: Inhibition of human NPP3 at 100 uM using pNP-TMP as substrate preincubated for 3 mins followed by substrate addition measured after 15 mins
T3 sequence (whole entry): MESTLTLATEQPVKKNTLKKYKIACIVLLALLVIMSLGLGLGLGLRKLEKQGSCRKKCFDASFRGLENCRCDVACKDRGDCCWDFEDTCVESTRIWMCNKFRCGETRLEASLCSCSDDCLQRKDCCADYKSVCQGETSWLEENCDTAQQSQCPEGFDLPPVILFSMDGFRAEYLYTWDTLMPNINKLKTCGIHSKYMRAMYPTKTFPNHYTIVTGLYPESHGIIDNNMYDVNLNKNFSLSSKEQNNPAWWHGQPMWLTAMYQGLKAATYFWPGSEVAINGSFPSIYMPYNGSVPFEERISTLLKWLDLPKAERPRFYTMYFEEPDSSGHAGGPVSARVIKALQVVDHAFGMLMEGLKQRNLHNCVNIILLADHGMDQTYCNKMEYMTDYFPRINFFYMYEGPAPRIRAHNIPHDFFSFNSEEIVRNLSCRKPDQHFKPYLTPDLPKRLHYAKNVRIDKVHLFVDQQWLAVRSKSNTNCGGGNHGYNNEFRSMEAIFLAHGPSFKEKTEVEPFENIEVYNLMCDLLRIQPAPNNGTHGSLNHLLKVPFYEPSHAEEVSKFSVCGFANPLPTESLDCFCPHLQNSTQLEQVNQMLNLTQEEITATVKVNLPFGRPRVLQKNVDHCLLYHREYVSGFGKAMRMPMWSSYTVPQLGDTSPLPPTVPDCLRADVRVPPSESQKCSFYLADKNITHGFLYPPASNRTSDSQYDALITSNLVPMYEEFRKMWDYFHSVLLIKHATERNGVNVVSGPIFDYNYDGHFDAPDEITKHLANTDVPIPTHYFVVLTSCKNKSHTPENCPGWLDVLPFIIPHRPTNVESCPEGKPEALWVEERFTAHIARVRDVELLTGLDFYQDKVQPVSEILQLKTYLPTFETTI
Outline: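 Human NPP1 (4−5 μg) or NPP3 (12−14 μg) cell lysate in mM 1 CaCl2, 140 NaCl, 5 KCl, 50 Tris pH 8.5, 37 °C. Compound at 100 μM, 3 min preincubation, 100 μM pNP-TMP substrate. p-Nitrophenol read at 405 nm after 15 min. Blank with enzyme added at end subtracted. Activity without compound taken as 100%. At least two independent experiments in triplicate.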

[4] = target: P2Y purinoceptor 4 (Homo sapiens) (UniProt P51582); assay: Agonist activity at recombinant human P2RY4 expressed in AD293 cells assessed as increase in intracellular calcium levels by Fluo-4/AM dye-based spectrofluorometer; type: functional, cell-based
P2Y purinoceptor 4 (Homo sapiens), sequence (P51582 whole entry): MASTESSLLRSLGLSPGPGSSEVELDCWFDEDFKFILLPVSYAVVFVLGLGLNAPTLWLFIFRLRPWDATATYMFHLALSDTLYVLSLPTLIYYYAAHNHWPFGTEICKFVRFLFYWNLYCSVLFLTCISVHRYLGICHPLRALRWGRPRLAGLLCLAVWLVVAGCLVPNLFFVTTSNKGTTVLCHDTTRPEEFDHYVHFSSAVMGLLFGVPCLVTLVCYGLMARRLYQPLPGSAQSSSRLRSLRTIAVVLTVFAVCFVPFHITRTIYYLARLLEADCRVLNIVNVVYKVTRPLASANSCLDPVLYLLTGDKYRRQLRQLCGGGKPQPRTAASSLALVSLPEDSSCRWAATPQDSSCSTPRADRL
Outline: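 Human P2Y2, P2Y4 or P2Y6 receptor stably expressed in AD293 cells. Compound at 100 μM. Agonism read as change in intracellular calcium (Δ[Ca2+]i), with UDP or UTP as control.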

[5] = Drug metabolism at 2 mM at acidic pH after 5 days by 31P NMR method; type: physicochemical; conditions: read-out: Drug metabolism
[6] = Drug metabolism at 2 mM at basic pH after 5 days by 31P NMR method; type: physicochemical; conditions: read-out: Drug metabolism
[7] = Stability of the compound assessed as air oxidation at room temperature at 1.8 mM after 3 weeks by 31P NMR method; type: physicochemical; conditions: 504 h, 1800 µM

Compound	inhibition [1]	inhibition [2]	inhibition [3] [%]	Activity [4]	degraded at 120 h, 2000 µM [5] [%]	degraded at 120 h, 2000 µM [6] [%]	Stability [7]
O=c1ccn([C@@H]2O[C@H](COP(=S)(S)OP(=O)(O)O)[C@@H](O)[C@H]2O)c(=O)[nH]1 (some centres not stated)	15%	15%	21	inactive			
O=c1ccn([C@@H]2O[C@H](COP(=S)(S)OP(=O)(O)CP(=O)(O)O)[C@@H](O)[C@H]2O)c(=O)[nH]1 (some centres not stated)	15%	15%	21	inactive	2	8	Stable
O=c1ccn([C@@H]2O[C@H](COP(=S)(S)OP(=O)(O)OP(=O)(O)O)[C@@H](O)[C@H]2O)c(=O)[nH]1 (some centres not stated)	inactive	inactive		inactive	11	13	Stable
